FGF22 binding: binders of recombinant human FGF22 by thermal shift; SYPRO orange fluorescence; percent of sucrose octasulfate shift, DMSO zero; activity (Tm shift, normalised), % at 9.99 µM; AID 651658; 340,000 tested, 1.5% active;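 active = mean Tm shift, scaled 0 neutral to 100 positive control, at about 1.3% or above, every replicate too, limit read from the data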
Target sequence (Q9HCT0 whole entry, looked up): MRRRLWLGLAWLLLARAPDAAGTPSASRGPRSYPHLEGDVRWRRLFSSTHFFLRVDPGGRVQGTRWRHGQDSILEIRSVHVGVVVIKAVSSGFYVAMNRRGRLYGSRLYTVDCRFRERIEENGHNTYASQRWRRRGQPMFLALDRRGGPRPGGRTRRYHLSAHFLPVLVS
NSD2 inh: blocks human histone methyltransferase NSD2 | O96028 | NSD2 peptide methylation, AlphaScreen, 120 min | inhibition, % at 12.5 µM | 310,000 tested, 0.54% active | AID 743445; in the data active = inhibition above about 50%
SIRT5 block: blocks human SIRT5 desuccinylation of peptide; inhibition, % at 15 µM; Q9NXA8; AID 652115; 330,000 tested, 1.1% active; Purified SirT5, succinyl-peptide AMC, trypsin-coupled fluorescence; in the data active = inhibition above about 15%
UCH37 DUB inh: blocks the human deubiquitinase UCH37; AID 588478; purified proteasome/UCH37, Ub-AMC cleavage fluorescence; 330,000 tested, 0.33% active; inhibition, % (concentration not given with the values);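 active = mean inhibition over replicate wells above about 20%, limit read from the data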
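Test system – human UCH37 enzyme supplied as purified proteasome complex · Incubation – 30 min preincubation with enzyme, 25 min cleavage at room temperature · Detection – AMC fluorescence from Ub-AMC cleavage, excitation 355 nm, emission 460 nm · Benchmarks – no-proteasome wells (full inhibition) and compound-free wells (no inhibition)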
CASP6 VEID inh: blocks human caspase-6 cleavage activity | 350,000 tested, 0.53% active | inhibition, % at 12.5 µM | AID 686996 | P55212 | purified caspase-6, Z-VEID-R110 cleavage fluorescence;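 active = mean inhibition across replicates at least about 35%, with every replicate also reaching that limit, limit read from the data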
A number is an active result; n = inactive; x = no result given. A selection: hits, their analogues and other compounds. The true share with any hit is near 2.6%.

SMILES	FGF22 binding	NSD2 inh	SIRT5 block	UCH37 DUB inh	CASP6 VEID inh
CN1CCN(C2=C(NS(=O)(=O)c3cccs3)C(=O)c3ccccc3C2=O)CC1	n	n	n	n	47.1
CCn1nc(C)c(/C=C/C(=O)Nc2ccc(C)cc2C)c1C	x	n	37	n	n
CCOc1cc(/C=C2\CCCc3c2nc2ccccc2c3C(=O)O)ccc1OC	n	n	n	x	n
COCCNC(=O)C[C@H]1CC[C@H]2[C@@H](COc3ccc(NC(=O)Nc4ccccc4)cc3C(=O)N2C)O1	n	x	n	x	n
C[C@@H]1CN([C@H](C)CO)C(=O)c2cc(NC(=O)CCCN(C)C)ccc2O[C@@H](C)CCCCO[C@@H]1CN(C)S(=O)(=O)c1ccccc1	n	x	n	x	n
Cc1oc2ccc(OS(C)(=O)=O)cc2c1C(=O)OC(C)C	n	n	n	n	x
Cc1ccc(S(=O)(=O)Nc2ccc3c(c2)C(=O)N([C@H](C)CO)C[C@H](C)[C@@H](CN(C)C(=O)Nc2ccccc2)OCCCC[C@@H](C)O3)cc1	n	x	n	x	n
COc1nc(N2CCOCC2)nc(-n2cccc2)n1	x	n	23	n	n
C(=NNc1nc2ccccc2[nH]1)c1ccc2c(c1)OCCO2	x	x	x	n	x
O=C(CSc1nc2ccccc2c(=O)[nH]1)Nc1ccc(C(=O)O)cc1	n	n	n	n	37
Cc1ccccc1NC(=O)COC(=O)CCC(=O)c1cccs1	n	n	15	n	n
COc1ccc2cc(-c3[nH]ncc3CN3CCCN(c4ccccc4)CC3)ccc2c1	44	x	n	n	n
C[C@@H]1CN([C@@H](C)CO)S(=O)(=O)c2ccc(C#CC(C)(C)O)cc2O[C@H]1CN(C)Cc1ccccc1	n	x	n	x	n
C[C@@H]1CN([C@@H](C)CO)C(=O)c2cc(NS(C)(=O)=O)ccc2O[C@@H](C)CCCCO[C@H]1CN(C)Cc1ccc(C(=O)O)cc1	n	x	n	x	n
CCCCCCCCN1C(=O)[C@H](CC(=O)NCC2CCCCC2)C[C@@]2(C(=O)OC)CCCCC=C12	n	x	15.5	x	n
COc1ccc(S(=O)(=O)N(C)C[C@H]2Oc3cc(C#CC4CCCC4)ccc3S(=O)(=O)N([C@@H](C)CO)C[C@H]2C)cc1	n	x	n	x	n
Cc1cc(O)cc(O)c1C(=O)Cc1ccccc1	n	n	n	n	n
O=c1[nH]c2ccccc2c(O)c1SCCO	n	n	18	n	n
COc1ccc(S(=O)(=O)N(C)C[C@H]2Oc3cc(C#CC4CCCC4)ccc3S(=O)(=O)N([C@H](C)CO)C[C@@H]2C)cc1	n	x	15.1	x	n
O=S(=O)(c1ccccc1)N1C[C@@H]2N[C@H](C1)C2c1ccc(-c2cccnc2)cc1 (some centres not stated)	x	x	n	x	n
O=C(Nc1ccc(F)cc1)C(c1ccccc1)N1CCN(CC(=O)N2CCOCC2)CC1 (configuration not stated)	n	n	n	n	n
CCC(=O)c1ccc(N2CCN(C(=O)c3ccccc3)CC2)c(F)c1	n	n	n	n	88
CCC(C)(C)NC(=O)CN(C(=O)CNS(=O)(=O)c1ccc(F)cc1)c1ccc2c(c1)OCCO2	n	x	n	n	47
Cc1cc(NC(=O)C23CC4CC(C2)CC(n2cnc([N+](=O)[O-])n2)(C4)C3)no1	n	n	n	n	46.9
COc1ccc(OCCN2C(=O)NC3(CCc4ccccc4C3)C2=O)cc1 (configuration not stated)	43.8	n	n	n	n
SMILES	FGF22 binding	NSD2 inh	SIRT5 block	UCH37 DUB inh	CASP6 VEID inh
O=C(c1ccccc1O)N1CCOCC1	43.2	n	n	n	n
O=C(Cc1ccc([N+](=O)[O-])cc1)NCc1ccccn1	43	n	n	n	n
CN1[C@H](C(=O)NC2Cc3ccccc3C2)[C@@H](CO)[C@@H]2Cn3c(ccc(-c4ccncc4)c3=O)[C@@H]21	n	x	n	x	n
CN1/C(=C\C=C2/SC(=S)NC2=O)C(C)(C)c2ccccc21	n	x	n	n	n
CC(=NNC(=O)c1cccnc1)c1cc(C)oc1C	x	x	x	n	x
COc1ccccc1CNC(=O)C[C@H]1CC[C@@H](NC(=O)CN(C)C)[C@H](CO)O1	n	x	n	x	n
O=C(C[C@@H]1C[C@H]2c3cc(NC(=O)CC4CC4)ccc3O[C@H]2[C@@H](CO)O1)NCc1ccccc1	n	x	n	x	n
O=C(Nc1cc2c(cc1[N+](=O)[O-])OCCO2)c1cccnc1	43.1	n	x	n	n
COCCN(C[C@@H]1[C@@H](c2ccccc2)[C@H](CO)N1C(C)=O)C(=O)c1cccnc1	n	x	16.2	x	n
